Data set [1] has as its target Amyloid-beta precursor protein (Homo sapiens) (UniProt P05067). The data set is described as follows: Inhibition of HFIP-pretreated amyloid beta (1 to 42) (unknown origin) aggregation in PBS buffer at pH 7.4 assessed as effect on fibril formation at 40 uM after 48 hrs by uranyl acetate staining based transmission electron microscopy. A digest of the protocol: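 HFIP-treated Aβ42 (final 10 µM) was incubated with compound (final 40 µM) in PBS containing 1% DMSO, pH 7.4, at 37 °C for 48 h. Pellets were collected by centrifugation and resuspended in distilled water. They were left on formvar-coated copper grids for 5 min, negatively stained with 2% uranyl acetate and imaged by TEM.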

Data set [2] shares this target. As to the kind of experiment: Inhibition of HFIP-pretreated amyloid beta (1 to 42) (unknown origin) aggregation in PBS buffer at pH 7.4 at 40 uM incubated for 48 hrs by thioflavin-T fluorescence assay. A digest of the protocol:
(§1)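 Aβ42 pretreated with HFIP (1 mg/mL, 30 min RT, sonicated 5 min, dried to film), then diluted from 0.1% NH4OH stock to final 10 µM in PBS (50 mM sodium phosphate, 100 mM NaCl) with compound from DMSO stock (final 1% DMSO), pH 7.4. Incubated at 37 °C for 0–48 h. Aliquots were frozen at -80 °C, then mixed with 5.0 µM Th-T in 50 mM Gly-NaOH pH 8.5. Fluorescence read at ex 430/em 510 nm, buffer background subtracted; mean ± SD, n = 4.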

Data set [3] deals with SH-SY5Y. As to the kind of experiment: Neuroprotective activity against amyloid beta (1 to 42 residues) induced cytotoxicity in human SH-SY5Y cells assessed as cell viability at 10 uM after 48 hrs by MTT assay. It counts as functional, cell-based. A digest of the protocol:
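SH-SY5Y cells (ATCC) were grown in DMEM/F-12 with 10% FBS and penicillin/streptomycin at 37 °C, 5% CO2. Cells were plated at 2.0 × 10^4 per well and pre-incubated for 24 h. HFIP-treated Aβ42 (final 1 µM) and compound (final 10 µM) were added, with 0.5% DMSO and 0.01% NH4OH final. After 48 h, MTT (5 mg/mL stock) was added for 4 h, then DMSO was used for solubilization. Mean ± SD, n = 3.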
In general terms: Tetrazolium dyes change colour on reduction, which living cells bring about.

The test system of data set [4] is SH-SY5Y. As to the kind of experiment: Cytotoxicity against human SH-SY5Y cells assessed as reduction in cell viability at 10 uM measured after 48 hrs by MTT assay. It counts as cell-based.
For data set [5], the target named is Amyloid-beta precursor protein (Homo sapiens) (UniProt P05067). As to the kind of experiment: Inhibition of HFIP-pretreated amyloid beta (1 to 42) (unknown origin) aggregation in PBS buffer at pH 7.4 incubated for 48 hrs by thioflavin-T fluorescence assay. The procedure, abridged: as §1

The source made the active and inactive calls. No cut-off for these calls is given here. Peptide text beside a SMILES is read from it.

Sequence of Amyloid-beta precursor protein (Homo sapiens) (P05067 whole entry): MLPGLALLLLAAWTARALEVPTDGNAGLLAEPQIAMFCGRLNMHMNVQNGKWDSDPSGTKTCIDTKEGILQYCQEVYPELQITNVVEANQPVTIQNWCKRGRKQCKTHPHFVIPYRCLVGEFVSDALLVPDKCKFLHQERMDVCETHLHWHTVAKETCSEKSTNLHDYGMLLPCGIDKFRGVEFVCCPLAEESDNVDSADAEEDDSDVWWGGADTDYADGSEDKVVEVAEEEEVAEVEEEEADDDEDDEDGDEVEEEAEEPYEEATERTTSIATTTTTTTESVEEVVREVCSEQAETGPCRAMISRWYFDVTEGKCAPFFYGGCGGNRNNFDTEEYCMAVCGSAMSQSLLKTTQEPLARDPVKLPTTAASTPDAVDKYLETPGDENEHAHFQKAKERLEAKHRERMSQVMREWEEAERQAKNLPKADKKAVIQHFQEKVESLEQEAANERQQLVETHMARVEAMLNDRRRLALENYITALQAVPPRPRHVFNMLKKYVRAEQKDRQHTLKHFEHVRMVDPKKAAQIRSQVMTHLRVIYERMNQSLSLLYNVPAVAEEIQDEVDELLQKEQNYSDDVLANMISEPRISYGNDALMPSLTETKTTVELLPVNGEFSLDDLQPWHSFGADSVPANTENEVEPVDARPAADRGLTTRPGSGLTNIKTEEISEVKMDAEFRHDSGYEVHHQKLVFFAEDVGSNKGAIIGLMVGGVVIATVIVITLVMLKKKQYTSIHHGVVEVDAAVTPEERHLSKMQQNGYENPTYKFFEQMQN

With `O=C(O)C[C@H](NC(=O)[C@@H]1C/C=C/COc2ccc(cc2)C[C@H](NC(=O)[C@@H]2CCCN2)C(=O)N[C@@H](Cc2ccccc2)C(=O)N1)C(=O)O`, the inhibition result in data set [1] is “inactive”. In data set [2], the inhibition entry was “Active”. Further, in data set [3], the outcome was inactive.
Take `CC(C)C[C@H](N)C(=O)N[C@H](C(=O)N[C@H]1Cc2ccc(cc2)OC/C=C/C[C@@H](C(=O)O)NC(=O)[C@H](Cc2ccccc2)NC1=O)C(C)C`: the inhibition entry in data set [1] and in data set [2] was “inactive” in each case. Also, in data set [3], the result was inactive.
On to `CC(C)C[C@H](N)C(=O)N[C@H]1Cc2ccc(cc2)OC/C=C/C[C@@H](C(=O)N[C@@H](CC(=O)O)C(=O)O)NC(=O)[C@H](Cc2ccccc2)NC1=O`, for which the inhibition entry in data set [1] is “inactive”. The inhibition result in data set [2] is “Active”. Moreover, the result in data set [3] was inactive.
Take `CC(C)C[C@H](N)C(=O)N[C@H]1C/C=C/COc2ccc(cc2)C[C@@H](C(=O)N[C@@H](C)C(=O)O)NC(=O)[C@H](Cc2ccccc2)NC1=O`: the inhibition result in data set [1] was “inactive”. In data set [4], the Activity result is reported as “Toxic”. Also, in data set [5], the inhibition entry was “Dose-dependent effect”. Further, the result in data set [3] was inactive.
Regarding `COC(=O)[C@@H]1C/C=C/COc2ccc(cc2)C[C@H](NC(=O)OC(C)(C)C)C(=O)N[C@@H](CC(C)C)C(=O)N1`, the inhibition result in data set [2] was “inactive”.
In the case of `CC(C)C[C@H](N)C(=O)N1CCC[C@H]1C(=O)N[C@@H](Cc1ccccc1)C(=O)N[C@@H](Cc1ccccc1)C(=O)O` (H-LPFF-OH), in data set [2], the inhibition result is “inactive”.
In the case of `CC(C)C[C@H](N)C(=O)N[C@H]1Cc2ccc(cc2)OC/C=C/C[C@@H](C(=O)N[C@@H](C)C(=O)O)NC(=O)[C@H](Cc2ccccc2)NC1=O`, the inhibition entry in data set [1] is “inactive”. For the same compound, the inhibition result in data set [5] was “Dose-dependent effect”. Further, the outcome in data set [3] was inactive.
Consider `C[C@H](NC(=O)[C@@H]1C/C=C/COc2ccc(cc2)C[C@H](NC(=O)[C@@H]2CCCN2)C(=O)N[C@@H](Cc2ccccc2)C(=O)N1)C(=O)O`, for which the inhibition result in data set [1] was “inactive”. Further, the inhibition entry in data set [2] is “Active”. Besides, the outcome in data set [3] was inactive.
Turning to `CC(C)[C@@H]1NC(=O)[C@@H](N)C/C=C/COc2ccc(cc2)C[C@@H](C(=O)N[C@@H](Cc2ccccc2)C(=O)N[C@@H](C)C(=O)O)NC1=O`, the inhibition result in data set [1] and in data set [2] was “inactive” each time. Besides, the result in data set [3] was inactive.

The record behind these values is ChEMBL document CHEMBL4725385, “Design and synthesis of β-strand-fixed peptides inhibiting aggregation of amyloid β-protein” (Bioorg Med Chem, 2020).
